{"data": "Experimental data pooled from the literature"}
{"SMILES": "O=C(Cn1ccnc1[N+](=O)[O-])NCc1ccccc1", "organism": "Trypanosoma cruzi", "test": "parasite growth", "test system": "rat Myoblast, TULAHUEN", "setting": "intracellular, amastigote", "endpoint": "IC50", "value": "0.352 µg/mL"}
{"SMILES": "Cc1ccc(CNC(=O)c2nc(-c3ccccc3)c3cccnc3c2O)cc1", "organism": "Human betaherpesvirus 5", "test": "viral replication, inhibitor", "test system": "HFF", "endpoint": "EC50", "value": "31 µM"}
{"SMILES": "Cc1sc2[nH]c(=O)n(O)c(=O)c2c1C", "organism": "Human betaherpesvirus 5", "test": "viral replication, inhibitor", "setting": "10 µM, 7 days", "endpoint": "inhibition", "value": "-5.1%"}
{"SMILES": "Nc1ncnc2c([C@@H]3N[C@H](CO)[C@@H](O)[C@H]3O)c[nH]c12", "organism": "human respiratory syncytial virus", "test": "viral replication, inhibitor", "test system": "MA104", "setting": "0.9 µM", "endpoint": "inhibition", "value": "0%"}
{"SMILES": "O=c1[nH]c2c(-c3ccccc3)csc2c(=O)n1O", "organism": "Human betaherpesvirus 5", "test": "viral replication, inhibitor", "setting": "10 µM, 7 days", "endpoint": "inhibition", "value": "5.3%"}
{"SMILES": "O=S(=O)(c1ccc(-c2ccc3ncnc(Nc4ccc(OCc5ccccc5)c(Cl)c4)c3c2)cc1)N1CCOCC1", "organism": "Trypanosoma cruzi", "test": "parasite growth, absorbance", "test system": "NIH3T3, TULAHUEN", "setting": "10 µM, intracellular, amastigote", "endpoint": "inhibition", "value": "9%"}
{"SMILES": "Cc1ccc(CNC(=O)c2nc(Cl)c3cccnc3c2O)cc1", "organism": "Human betaherpesvirus 5", "test": "viral replication, inhibitor", "test system": "HFF", "endpoint": "EC50", "value": "21 µM"}
{"SMILES": "Nc1ccn(C[C@@H](CO)OCP(=O)(O)O)c(=O)n1", "organism": "Human betaherpesvirus 5", "test": "viral replication", "endpoint": "IC50", "value": "0.28 µM"}
{"SMILES": "O=C1c2ccccc2C(c2ccccc2)C(=O)N1OCc1ccccc1 (stereo not shown)", "organism": "Human betaherpesvirus 5", "test": "viral replication, inhibitor", "setting": "10 µM, 7 days", "endpoint": "inhibition", "value": "12%"}
{"SMILES": "COc1cccc(-c2nc(C(=O)NCc3ccc(C)cc3)c(O)c3ncccc23)c1", "organism": "Human betaherpesvirus 5", "test": "viral replication, inhibitor", "test system": "HFF", "endpoint": "EC50", "value": "24 µM"}
